Test results as given in article PMC5624728 (Journal of pharmaceutical innovation, 2017).
In brackets after ≈: the same amount, converted by molar mass. Several values for one entry are separate records, joined by “and”; a condition that tells them apart may be missing. Identical values can stand only once. Like-named read-outs stand apart in the source and are kept apart here.

Tests used:
[1] = Solubility of CSIC in acetonitrile, water and water/acetonitrile; format: physicochemical; settings: room temperature, 5 days
[2] = pH stability of CSIC in solution; format: physicochemical
Oxidation stability = format: physicochemical; settings: 3% H2O2, room temperature, up to 10 days
Procedure, shortened: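 Test compound dissolved at 100 μg/mL final in 40% (v/v) aqueous acetonitrile containing 3% H2O2. Kept at room temperature. Aliquots taken at set intervals up to 10 days. Drug content quantified by HPLC (flow 1.4 mL/min). Results given as mean ± standard deviation.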

Photolysis stability = format: physicochemical
Procedure, shortened: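 Half of each group was foil-wrapped as the dark control. All were held at 30 °C/65% RH under fluorescent light (2 × 20 watts) for 12 days. Aliquots at set times were assayed by HPLC. Light versus dark was compared by a repeated-measures mixed model with pairwise comparisons.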

[3] = CSIC solubility in cosolvent matrixes; format: physicochemical
[4] = 25 °C/60% RH and 65 °C, at least 10 days, 40% acetonitrile
[5] = system: HEC-1A human endometrial epithelial cells; settings: 24 h exposure, MTT
[6] = system: J774A.1 mouse macrophage cells; settings: J774A.1, 24 h exposure, MTT
HIV-1 = settings: antiviral EC50; cited from earlier work
[7] = system: NNRTI resistance mutation K103N; settings: compared to other NNRTIs; cited from earlier work
HIV-1 RT = settings: tight-binding inhibitor; cited from earlier work

## NC(=O)c1[nH]c2ccc(Cl)cc2c1S(=O)(=O)c1ccccc1 [CSIC, 5-chloro-3-[phenylsulfonyl] indole-2-carboxamide]
[1]; 40% (v/v) acetonitrile
  Solubility: 0.36 mg/mL and 1.1 mM
[1]; 100% acetonitrile
  Solubility: 1.7 mg/mL and 5.1 mM
[1]; water
  Solubility: 0.0014 mg/mL and 4.3 μM
[2]; all pH conditions (1.2-10), at least 10 days, room temperature
  drug loss: < 5%
[2]; all pH conditions, each time point up to 10 days
  drug detected compared to time zero: more than 95%
Oxidation stability
  drug loss: 20%
Photolysis stability; dark, 30 °C/65% RH, at least 12 days
  stability stored in the dark: stable
Photolysis stability; fluorescent light source (2 × 20 watts), 12 days
  decline of drug concentration: 4%
[3]; S1: PEG 400 0%, propylene glycol 50%, glycerin 50%
  Solubility: 5.23 mg/mL (≈ 15.6 mM)
[3]; S2: PEG 400 12.5%, propylene glycol 37.5%, glycerin 50%
  Solubility: 10.60 mg/mL (≈ 31.7 mM)
[3]; S3: PEG 400 12.5%, propylene glycol 50%, glycerin 37.5%
  Solubility: 12.85 mg/mL (≈ 38.4 mM)
[3]; S4: PEG 400 25%, propylene glycol 25%, glycerin 50%
  Solubility: 12.85 mg/mL (≈ 38.4 mM)
[3]; S5: PEG 400 25%, propylene glycol 37.5%, glycerin 37.5%
  Solubility: 17.08 mg/mL (≈ 51 mM)
[3]; S6: PEG 400 25%, propylene glycol 50%, glycerin 25%
  Solubility: 19.99 mg/mL (≈ 59.7 mM)
[3]; S7: PEG 400 37.5%, propylene glycol 12.5%, glycerin 50%
  Solubility: 20.46 mg/mL (≈ 61.1 mM)
[3]; S8: PEG 400 37.5%, propylene glycol 25%, glycerin 37.5%
  Solubility: 21.81 mg/mL (≈ 65.1 mM)
[3]; S9: PEG 400 37.5%, propylene glycol 37.5%, glycerin 25%
  Solubility: 24.63 mg/mL (≈ 73.6 mM)
[3]; S10: PEG 400 37.5%, propylene glycol 50%, glycerin 12.5%
  Solubility: 22.59 mg/mL (≈ 67.5 mM)
[3]; S11: PEG 400 50%, propylene glycol 0%, glycerin 50%
  Solubility: 22.86 mg/mL (≈ 68.3 mM)
[3]; S12: PEG 400 50%, propylene glycol 12.5%, glycerin 37.5%
  Solubility: 23.67 mg/mL (≈ 70.7 mM)
[3]; S13: PEG 400 50%, propylene glycol 25%, glycerin 25%
  Solubility: 24.31 mg/mL (≈ 72.6 mM)
[3]; S14: PEG 400 50%, propylene glycol 37.5%, glycerin 12.5%
  Solubility: 28.21 mg/mL (≈ 84.3 mM)
[3]; S15: PEG 400 50%, propylene glycol 50%, glycerin 0%
  Solubility: 28.64 mg/mL (≈ 85.5 mM)
[3]; S16: PEG 400:propylene glycol:glycerin 10:2:4 (PEG 400 62.5%)
  Solubility: 22.7 mg/mL (≈ 67.8 mM)
[3]; S17: PEG 400:propylene glycol:glycerin 10:3:3 (PEG 400 62.5%)
  Solubility: 20.7 mg/mL (≈ 61.8 mM)
[3]; S18: PEG 400:propylene glycol:glycerin 10:4:2 (PEG 400 62.5%), i.e. 5:2:1 w/w/w
  Solubility: 30.2 mg/mL (≈ 90.2 mM)
[3]; S19: PEG 400:propylene glycol:glycerin 6:1:1 (PEG 400 75%)
  Solubility: 29.1 mg/mL (≈ 86.9 mM)
[3]; S20: PEG 400:propylene glycol:glycerin 3:1:0 (PEG 400 75%)
  Solubility: 28.8 mg/mL (≈ 86 mM)
other
  log P: ~ 3
1:1 (v/v) octanol/water
  Log P: 3.72
1:2 (v/v) octanol/water
  Log P: 3.72
2:1 (v/v) octanol/water
  Log P: 3.69
[4]
  drug concentration over time: remained unchanged
[5]
  50% cytotoxic concentration (CC50): greater than 5 μg/mL
[6]
  50% cytotoxic concentration (CC50): greater than 5 μg/mL
HIV-1
  EC50: ~1 nM and 1 nM
[7]
  activity against K103N: retaining good activity
HIV-1 RT
  binding and dissociation behaviour: binds rapidly but then dissociates very slowly
